# Experimental data published in ChEMBL document CHEMBL1141657, “Synthesis, structure elucidation and identification of antitumoural properties of novel fused 1,2,4-triazine aryl derivatives” (Eur J Med Chem, 2008).
# Assays:
# Jurkat [1] = assay: Cytotoxicity against human Jurkat cells assessed as cell viability at 100 uM after 24 hrs by MTT assay relative to control; type: functional; settings: read-out: Activity
# Outline: (§1)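 Jurkat T-cell leukaemia line grown in RPMI 1640 with 10% FBS, 2 mM L-glutamine and gentamycin at 37 °C, 5% CO2, kept in log phase. Compounds were dissolved in DMSO and applied for 24 h. Cells were washed in HEPES-buffered medium (pH 7.4) and given MTT at 0.5 mg/mL for 45 min at 37 °C. Formazan was dissolved in DMSO and read at 570 nm. Viability is % of control, from three independent measurements.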
# SiHa [2] = assay: Growth inhibition of human SiHa cells assessed as BrdU incorporation after 72 hrs by spectrophotometry; type: functional, cell-based
# Outline: (§2)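 Cancer cells were seeded at 10⁴ cells/mL, preincubated, then exposed for 72 h to DMSO-dissolved compound. Growth was read by BrdU labelling with ELISA spectrophotometry. IC50 was taken from 72 h dose–survival curves. Triplicates.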
# Jurkat [3] = assay: Cytotoxicity against human Jurkat cells assessed as decrease in cell viability after 24 hrs by MTT assay; type: functional, cell-based
# Outline: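 Jurkat cells grown in RPMI 1640/10% FBS at 37 °C, 5% CO2, with 24 h exposure to DMSO-dissolved compound. Read-out was MTT reduction: 0.5 mg/mL in HEPES-buffered medium for 45 min, formazan in DMSO, absorbance at 570 nm. IC50 was taken from 24 h dose–survival curves.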
# [4] = Cytotoxicity against HSF cells assessed as cell viability at 50 uM after 24 hrs by MTT assay relative to control; type: cell-based; settings: human, read-out: Activity
# Outline: (§3)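 Normal human skin fibroblasts (HSF, primary line) were exposed to DMSO-dissolved compound for 24 h. Viability was read by MTT tetrazolium reduction and expressed against untreated control set at 100%.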
# Jurkat [5] = assay: Cytotoxicity against human Jurkat cells assessed as cell viability at 1 uM after 24 hrs by MTT assay relative to control; type: functional; settings: read-out: Activity; outline: as §1
# [6] = Cytotoxicity against HSF cells assessed as cell viability at 100 uM after 24 hrs by MTT assay relative to control; type: cell-based; settings: human, read-out: Activity; outline: as §3
# Jurkat [7] = assay: Cytotoxicity against human Jurkat cells assessed as cell viability at 50 uM after 24 hrs by MTT assay relative to control; type: functional; settings: read-out: Activity; outline: as §1
# [8] = Cytotoxicity against HSF cells assessed as cell viability at 1 uM after 24 hrs by MTT assay relative to control; type: cell-based; settings: human, read-out: Activity; outline: as §3
# [9] = Growth inhibition of human LS180 cells assessed as BrdU incorporation after 72 hrs by spectrophotometry; type: functional, cell-based; settings: LS180, 72 h; outline: as §2
# T47D [10] = assay: Growth inhibition of human T47D cells assessed as BrdU incorporation after 72 hrs by spectrophotometry; type: functional, cell-based; outline: as §2
# Mus musculus = assay: Neurotoxicity in ip dosed Swiss albino mouse assessed as impair in motor coordination at 0.1 LD50 concentration by rotarod test; type: toxicity, organism-based; settings: in vivo
# Outline: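 Male Albino Swiss mice (20-25 g), housed 8-10 per cage at 20 ± 1 °C on a 12/12 h light-dark cycle with food and water ad libitum. Randomized groups of 10. Compound given i.p. as a suspension in 3% Tween 80 at 10 mL kg^-1; controls received the same volume of vehicle. Tests run 8 a.m.-3 p.m.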
# T47D [11] = assay: Growth inhibition of human T47D cells assessed as BrdU incorporation at 165.4 uM after 72 hrs by spectrophotometry; type: functional; settings: read-out: GI
# Outline: (§4)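 Each cell line was seeded at 10⁴ cells per mL and preincubated. Test agents were dissolved in DMSO, added at two examined concentrations (10 and 50 per mL by mass), and incubated for 72 h. The end-point was BrdU labeling and detection kit III read on an ELISA reader. Percent growth inhibition was calculated against untreated controls, in triplicate.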
# [12] = Growth inhibition of HSF cells assessed as BrdU incorporation at 165.4 uM after 72 hrs by spectrophotometry; type: cell-based; settings: human, read-out: GI
# Outline: (§5)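 Cells were seeded at 10⁴ cells/mL and preincubated. Compounds were dissolved in DMSO and added at two fixed concentrations, then incubated for 72 h. End-point was BrdU labelling with ELISA detection, read spectrophotometrically. Result is % growth inhibition versus untreated controls. Triplicates.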
# [13] = Growth inhibition of human LS180 cells assessed as BrdU incorporation at 165.4 uM after 72 hrs by spectrophotometry; type: functional; settings: LS180, 72 h, read-out: GI; outline: as §5
# [14] = Growth inhibition of HSF cells assessed as BrdU incorporation at 33.1 uM after 72 hrs by spectrophotometry; type: cell-based; settings: human, read-out: GI; outline: as §5
# SiHa [15] = assay: Growth inhibition of human SiHa cells assessed as BrdU incorporation at 33.1 uM after 72 hrs by spectrophotometry; type: functional; settings: read-out: GI; outline: as §5
# SiHa [16] = assay: Growth inhibition of human SiHa cells assessed as BrdU incorporation at 165.4 uM after 72 hrs by spectrophotometry; type: functional; settings: read-out: GI; outline: as §5
# [17] = Growth inhibition of african green monkey Vero cells assessed as BrdU incorporation at 165.4 uM after 72 hrs by spectrophotometry; type: cell-based; settings: chlorocebus sabaeus, read-out: GI; outline: as §5
# Vero [18] = assay: Growth inhibition of african green monkey Vero cells assessed as BrdU incorporation at 33.1 uM after 72 hrs by spectrophotometry; type: cell-based; settings: chlorocebus sabaeus; outline: as §5
# [19] = Growth inhibition of human LS180 cells assessed as BrdU incorporation at 33.1 uM after 72 hrs by spectrophotometry; type: functional; settings: LS180, 72 h, read-out: GI; outline: as §5
# T47D [20] = assay: Growth inhibition of human T47D cells assessed as BrdU incorporation at 33.1 uM after 72 hrs by spectrophotometry; type: functional; settings: read-out: GI; outline: as §4
# [21] = Growth inhibition of human LS180 cells assessed as BrdU incorporation at 155.9 uM after 72 hrs by spectrophotometry; type: functional; settings: LS180, 72 h, read-out: GI
# [22] = Growth inhibition of human LS180 cells assessed as BrdU incorporation at 31.2 uM after 72 hrs by spectrophotometry; type: functional; settings: LS180, 72 h, read-out: GI
# [23] = Growth inhibition of african green monkey Vero cells assessed as BrdU incorporation at 155.9 uM after 72 hrs by spectrophotometry; type: cell-based; settings: chlorocebus sabaeus, read-out: GI
# Vero [24] = assay: Growth inhibition of african green monkey Vero cells assessed as BrdU incorporation at 31.2 uM after 72 hrs by spectrophotometry; type: cell-based; settings: chlorocebus sabaeus
# SiHa [25] = assay: Growth inhibition of human SiHa cells assessed as BrdU incorporation at 31.2 uM after 72 hrs by spectrophotometry; type: functional; settings: read-out: GI
# T47D [26] = assay: Growth inhibition of human T47D cells assessed as BrdU incorporation at 155.9 uM after 72 hrs by spectrophotometry; type: functional; settings: read-out: GI
# T47D [27] = assay: Growth inhibition of human T47D cells assessed as BrdU incorporation at 31.2 uM after 72 hrs by spectrophotometry; type: functional; settings: read-out: GI
# [28] = Growth inhibition of HSF cells assessed as BrdU incorporation at 31.2 uM after 72 hrs by spectrophotometry; type: cell-based; settings: human, read-out: GI
# SiHa [29] = assay: Growth inhibition of human SiHa cells assessed as BrdU incorporation at 155.9 uM after 72 hrs by spectrophotometry; type: functional; settings: read-out: GI
# [30] = Growth inhibition of HSF cells assessed as BrdU incorporation at 155.9 uM after 72 hrs by spectrophotometry; type: cell-based; settings: human, read-out: GI
compound,measurement,setting,value
CCOC(=O)c1nnc2n(c1=O)CCN2c1ccc(Cl)c(Cl)c1,viability at 100 µM,Jurkat [1],23%
same,IC50,SiHa [2],> 100 µM
same,IC50,Jurkat [3],32.2 µM
same,"viability at 24 h, 50 µM",[4],84%
same,viability at 1 µM,Jurkat [5],91%
same,"viability at 24 h, 100 µM",[6],85%
same,viability at 50 µM,Jurkat [7],28%
same,"viability at 24 h, 1 µM",[8],102%
same,IC50,[9],> 100 µM
same,IC50,T47D [10],> 100 µM
same,Activity,Mus musculus,Non-toxic
CCOC(=O)c1nnc2n(c1=O)CCN2c1ccccc1,viability at 100 µM,Jurkat [1],105%
same,"viability at 24 h, 50 µM",[4],98.1%
same,viability at 1 µM,Jurkat [5],82%
same,"viability at 24 h, 100 µM",[6],77.1%
same,viability at 50 µM,Jurkat [7],103%
same,"viability at 24 h, 1 µM",[8],91.6%
COc1ccc(N2CCn3c2nnc(C(=O)NN)c3=O)cc1,inhibition of growth at 165.4 µM,T47D [11],0%
same,"inhibition at 72 h, 165.4 µM",[12],0%
same,viability at 100 µM,Jurkat [1],100%
same,inhibition of growth at 165.4 µM,[13],1%
same,"viability at 24 h, 50 µM",[4],102%
same,viability at 1 µM,Jurkat [5],97%
same,"inhibition at 72 h, 33.1 µM",[14],0%
same,inhibition of growth at 33.1 µM,SiHa [15],19%
same,"viability at 24 h, 100 µM",[6],100%
same,inhibition of growth at 165.4 µM,SiHa [16],18%
same,"inhibition at 72 h, 165.4 µM",[17],0%
same,growth inhibition (GI),Vero [18],0%
same,viability at 50 µM,Jurkat [7],97%
same,"viability at 24 h, 1 µM",[8],98%
same,inhibition of growth at 33.1 µM,[19],1%
same,inhibition of growth at 33.1 µM,T47D [20],1%
CCOC(=O)c1nnc2n(c1=O)CCN2c1cccc(Cl)c1,inhibition of growth at 155.9 µM,[21],35%
same,inhibition of growth at 31.2 µM,[22],30%
same,"inhibition at 72 h, 155.9 µM",[23],25%
same,growth inhibition (GI),Vero [24],20%
same,viability at 100 µM,Jurkat [1],107%
same,inhibition of growth at 31.2 µM,SiHa [25],41%
same,"viability at 24 h, 50 µM",[4],103%
same,inhibition of growth at 155.9 µM,T47D [26],41%
same,viability at 1 µM,Jurkat [5],114%
same,inhibition of growth at 31.2 µM,T47D [27],26%
same,"inhibition at 72 h, 31.2 µM",[28],16%
same,inhibition of growth at 155.9 µM,SiHa [29],52%
same,"viability at 24 h, 100 µM",[6],98%
same,"inhibition at 72 h, 155.9 µM",[30],17%
same,viability at 50 µM,Jurkat [7],111%
same,"viability at 24 h, 1 µM",[8],104%
